Shown are actives, neighbours in structure and some others; about 2.9% of the full set was active somewhere.
Kir21 block – inhibitors of mouse Kir2.1 inward-rectifier potassium channel. Inward rectifier potassium channel 2 (Mus musculus), P35561. HEK293-Kir2.1, FluxOR thallium flux fluorescence; stronger effect = lower value. B-score at 10 µM. 310,000 tested, 0.85% active. AID 1672, 2009;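 active = fluorescence ratio B-score at or below minus 3 SD of library scores, with starting-brightness B-score within 2 SD, cut at about -4.2 in these data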;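 also: channel flux triggered by added potassium and thallium sulfate stimulus; B-score of peak minus minimum fluorescence over baseline after thallium stimulus; more negative B-score means stronger Kir2.1 block with less thallium influx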
Target sequence (P35561 whole entry, looked up): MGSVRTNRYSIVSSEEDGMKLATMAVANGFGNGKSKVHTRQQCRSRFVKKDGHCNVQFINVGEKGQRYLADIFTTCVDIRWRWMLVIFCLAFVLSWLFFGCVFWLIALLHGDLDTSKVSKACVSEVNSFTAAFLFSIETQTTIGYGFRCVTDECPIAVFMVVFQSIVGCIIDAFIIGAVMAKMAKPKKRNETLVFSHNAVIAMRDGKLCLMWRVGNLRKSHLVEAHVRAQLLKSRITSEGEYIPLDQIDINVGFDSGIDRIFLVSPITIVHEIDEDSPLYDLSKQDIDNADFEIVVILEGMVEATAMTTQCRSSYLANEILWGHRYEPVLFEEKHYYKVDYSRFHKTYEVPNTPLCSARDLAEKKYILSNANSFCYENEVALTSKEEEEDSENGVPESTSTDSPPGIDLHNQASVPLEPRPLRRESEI
TRPC6 inhibitor – mouse TRPC6 channel inhibitors, primary screen, cell-based, HEK293, membrane potential dye | ACh-evoked depolarization; stronger effect = lower value | 310,000 tested, 1.1% active | B-score at 10 µM | Short transient receptor potential channel 6 (Mus musculus), Q61143;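 active = B-score under library mean minus 3 SD, initial fluorescence not abnormally high, positive integrated signal ratio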;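 also: B-score derived from integrated fluorescence ratio over the kinetic read; more negative B-score means stronger inhibition of depolarization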
TRPC6 activator – mouse TRPC6 channel activators, primary screen, cell-based, HEK293, membrane potential dye; Short transient receptor potential channel 6 (Mus musculus), Q61143; HEK293-TRPC6 membrane potential dye fluorescence; stronger effect = higher value; B-score at 10 µM; 310,000 tested, 0.13% active; AID 2550, 2010;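 active = B-score of the integrated fluorescence ratio above library mean plus 3 SD, and starting fluorescence ratio within library mean plus 5 SD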;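 also: higher score means more depolarization so channel activation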
TRPC4 potent – positive allosteric modulators of TRPC4, primary screen, cell-based, mouse TRPC4beta, HEK293 mu-opioid, Fluo-4 calcium; Short transient receptor potential channel 4 (Mus musculus), Q9QUQ5; 310,000 tested, 0.42% active; DAMGO EC20, Fluo-4 Ca2+ flux; stronger effect = higher value; B-score at 10 µM; AID 2227, 2009;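 active = B-score of calcium response area above 5 SD of library B-scores, with initial fluorescence ratio within 5 SD of library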;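 also: B-score of integrated fluorescence ratio over time as area under calcium response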
TRPC4 block – inhibitors of mouse TRPC4 channel, primary screen, Fluo4 calcium, HEK293 TRPC4beta/mu-opioid cells; Short transient receptor potential channel 4 (Mus musculus), Q9QUQ5; DAMGO-evoked Fluo4 calcium flux; stronger effect = lower value; B-score at 10 µM; 300,000 tested, 0.39% active; AID 2247, 2010;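 active = B-score over 3 SD under the library average, no early fluorescence shift, positive overall ratio signal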
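Signal: kinetic Fluo4 fluorescence imaging of calcium influx. Material: stable TRPC4beta/mu-opioid receptor HEK293 cells. Probe or stimulus: DAMGO in two steps, submaximal then maximal.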
TRPC4 act – activators of mouse TRPC4 channel, primary screen, Fluo4 calcium, HEK293 TRPC4beta/mu-opioid cells. Short transient receptor potential channel 4 (Mus musculus), Q9QUQ5. Fluo4 calcium fluorescence; stronger effect = higher value. B-score at 10 µM. 310,000 tested, 0.49% active;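 active = B-score above 5 SD of library B-scores, and initial fluorescence ratio not above library mean plus 5 SD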;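 also: positive B-score marks a calcium rise read as TRPC4 activation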
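Material: HEK293 stable line with TRPC4beta plus mu-opioid receptor; technique: Fluo4 calcium-sensitive dye fluorescence, kinetic, 1 Hz baseline; timing: Fluo4 dye loading 45 min at room temperature, 110 s recording; controls: assay buffer as low control, maximal DAMGO as high control; read-out: integrated baseline-normalised fluorescence ratio, converted to per-well B score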
TRPC4 sel inh 2 – second check of whether TRPC6 inhibitors also affect mouse TRPC4; shares compounds with TRPC6 inhibitor; inhibition, % at 10 µM; HEK293 TRPC4/MOR, membrane potential dye fluorescence; channel activated by saturating DAMGO dose; 920 tested, 42% active;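 active = compounds whose fluorescence signal differed from control wells by over 3 SD, either direction, in both duplicate plates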
TRPC4 spec – mouse TRPC4 modulation by TRPC6 hits, confirmation, selectivity assay for TRPC6 inhibitor project, cell-based, HEK293 TRPC4/mu-opioid, membrane potential dye; shares compounds with TRPC6 inhibitor; membrane potential fluorescence; activity change, negative = inhibition, % at 10 µM; 920 tested, 61% active;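 active = rise or fall in signal beyond 3 SD of buffer-only wells in both replicate plates, either sign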;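 also: integrated kinetic ratio of fluorescence range over baseline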
HEK293 MPD ctr 2-1 – nonspecific membrane potential effects, parental HEK293, confirmation, counter-screen for TRPC6 inhibitor project, cell-based, second counter screen; shares compounds with TRPC6 inhibitor; signal change vs control, % at 10 µM; parental HEK293 membrane potential dye fluorescence; maximal acetylcholine challenge after compound addition; AID 2779, 2010; 920 tested, 31% active;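 active = membrane potential signal moving either way by over 3 SD of the maximum-effect control, in both duplicate plates, meaning non-specific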
HEK293 MPD ctr-1 – membrane potential modulation in parental HEK293, confirmation, counter-screen for TRPC6 inhibitor project, cell-based | shares compounds with TRPC6 inhibitor | parental HEK293 membrane potential dye fluorescence | membrane potential signal change, % at 10 µM | 920 tested, 60% active;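 active = membrane potential signal shifting up or down by more than 3 SD of buffer-only wells, on both duplicate plates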
HEK293 MPD ctr-2 – parental HEK293 membrane potential modulation, confirmation, counter-screen for TRPC6 modulator project, cell-based; shares compounds with TRPC6 inhibitor; membrane potential dye fluorescence; membrane potential signal change, % at 10 µM; 2,400 tested, 51% active; AID 488924, 2010;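 active = membrane potential signal moves up or down beyond 5 SD from buffer-only wells, on both duplicate plates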
HEK293 MPD ctr 2-2 – parental HEK293 nonspecific activity of TRPC6 modulators, second screen. shares compounds with TRPC6 inhibitor. inhibition, % at 10 µM. AID 488926. membrane potential dye fluorescence; after compound, maximal acetylcholine stimulation. 2,400 tested, 14% active;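 active = membrane potential signal drops by more than 5 SD from the mean control signal, in both duplicate plates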;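 also: plate controls were acetylcholine ECmax control wells for no effect and buffer only wells for full effect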
TRPC4 ctr mod – TRPC4 modulation by TRPC6 hit compounds, confirmation, selectivity assay for TRPC6 modulator project, cell-based, HEK293 TRPC4/mu-opioid, membrane potential dye, mouse; membrane potential fluorescence; AID 488927, 2010; shares compounds with TRPC6 inhibitor; 2,400 tested, 69% active; percent change from control (negative = decrease, positive = increase), % at 10 µM;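 active = membrane potential signal moved up or down beyond 5 SD of buffer control wells, in both duplicate plates, actives on both sides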;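 also: plate controls were assay buffer wells for no effect and DAMGO maximal-effect wells for full effect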
TRPC4/MOR inh 2 – second check of whether TRPC6 modulators also affect mouse TRPC4; inhibition, % at 10 µM; AID 488928; 2,400 tested, 55% active; HEK293 TRPC4/mu-opioid, membrane potential dye fluorescence; stimulated with maximal-effect DAMGO; shares compounds with TRPC6 inhibitor;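 active = drop in membrane potential signal beyond 5 SD of the control wells in both duplicate plates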;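 also: TRPC4 counter screen for TRPC6 hits run under conditions tuned for TRPC6 not TRPC4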
TRPC6 inh conf – mouse TRPC6 channel inhibitors, confirmation, HEK293 cells, membrane potential dye, duplicate; 3,300 tested, 43% active; inhibition, % at 10 µM; shares compounds with TRPC6 inhibitor; ACh-evoked depolarization;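 active = fluorescence ratio falls more than 5 SD below the full-stimulation control mean, in both duplicate runs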;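 also: integrated fluorescence ratio of peak minus minimum over baseline after agonist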
TRPC6 act confirm – mouse TRPC6 channel activators, confirmation, HEK293 cells, membrane potential dye, duplicate; AID 488961, 2010; activation, % at 10 µM; shares compounds with TRPC6 inhibitor; 2,800 tested, 11% active; HEK293-TRPC6 membrane potential dye fluorescence, FDSS;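 active = ratio signal rise beyond 5 SD above unstimulated control wells' mean, seen in both duplicate runs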;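 also: plate controls were buffer EC0 wells for no effect and acetylcholine ECmax response for full effect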
An asterisk follows results filed as active; i = inactive; · = not tested or not shown.

SMILES	Kir21 block	TRPC6 inhibitor	TRPC6 activator	TRPC4 potent	TRPC4 block	TRPC4 act	HEK293 MPD ctr-2	HEK293 MPD ctr 2-2	TRPC4 ctr mod	TRPC4/MOR inh 2	TRPC6 inh conf	TRPC6 act confirm	others
O=C(NCCCC1CCCC1)C1CCC(=O)N(Cc2ccc(Cl)cc2)C1 (stereo not drawn)	-2.6	i	i	i	i	i	·	·	·	·	·	·
CCCc1cc(-c2[nH]ncc2-c2ccc3c(c2)OCCCO3)c(O)cc1O	-0.48	-8*	i	i	i	i	·	·	·	·	63%*	i	TRPC4 sel inh 2=i;TRPC4 spec=i;HEK293 MPD ctr 2-1=208%*;HEK293 MPD ctr-1=i
COCc1[nH]nc2c1C(c1c(F)cccc1Cl)C(C#N)=C(N)O2 (stereo not drawn)	0.18	-5.6*	i	i	i	i	i	i	i	i	i	i
COc1ccc(NC(=S)N2CCCC(c3nc4ccc(C)cc4[nH]3)C2)cc1 (stereo not drawn)	-0.41	-6.5*	i	i	i	i	i	i	i	i	i	i
COC(=O)c1cc(NC(=O)CSc2nnc(N)s2)ccc1Cl	-0.53	-7.1*	i	i	i	i	i	i	i	i	i	i
CCOc1ccc(Nc2ccc(N3C(=O)CCC3=O)cc2[N+](=O)[O-])cc1	-0.85	i	i	i	i	i	·	·	·	·	·	·
COC(=O)CS(=O)(=O)c1cc(Br)cc2c1N(C(C)=O)CC2	0.47	i	i	i	i	i	·	·	·	·	·	·
COc1ccc(OC)c(C(c2nnnn2Cc2ccccc2)N2CCN(C3CCCCC3)CC2)c1 (stereo not drawn)	-0.8	-5.7*	i	i	i	i	132%*	i	i	65%*	40%*	·
Cc1cc(C(=O)N2CCN(S(=O)(=O)c3ccccc3F)CC2)c(C)o1	-0.7	i	i	i	i	i	·	·	·	·	·	·
O=C(/C=C\N1CCOCC1)c1ccc(Br)cc1	-0.38	i	i	i	i	i	·	·	·	·	·	·
Cc1ccccc1NS(=O)(=O)c1cccc2nsnc12	-1.2	i	i	i	i	i	·	·	·	·	·	·
NC(=NCCc1c[nH]c2ccccc12)NC(=O)c1ccc(F)cc1	-7.2*	-6.5*	i	i	i	i	i	i	i	54%*	44%*	i
CC1(C)Cc2nc3oc4c(=O)n(CC(=O)Nc5ccc(Cl)cc5)cnc4c3cc2CO1	-0.08	-8.3*	i	i	i	i	·	·	·	·	i	i	TRPC4 sel inh 2=i;TRPC4 spec=i;HEK293 MPD ctr 2-1=i;HEK293 MPD ctr-1=i
O=C(c1cccc(Cl)c1)N1CCN(C2CCCCCC2)CC1	-2.6	-5.7*	i	i	i	i	171%*	i	36%*	i	66%*	·
Cc1cc(NCCCN(C)C)n2nc(-c3cccs3)cc2n1	0.59	-8.2*	i	12*	i	i	-349%*	82%*	-58%*	58%*	69%*	i
Oc1[nH]c2ccc(Br)cc2c1N=NC(=S)NCC1CCCO1 (stereo not drawn)	1.5	-8.8*	i	i	i	i	·	·	·	·	i	i	TRPC4 sel inh 2=i;TRPC4 spec=i;HEK293 MPD ctr 2-1=i;HEK293 MPD ctr-1=i
CS(=O)(=O)N(CC(=O)NCc1ccccc1Cl)C1CCCCC1	-1.6	-6.5*	i	i	i	i	134%*	i	22%*	i	i	·
CN(CC(=O)Nc1ccccc1-c1ccccc1)Cc1ccccc1Cl	0.47	i	i	i	i	i	·	·	·	·	·	·
CCNc1c2c(nc3ccccc13)CC(C)(C)CC2=O	1.6	-7.8*	i	i	i	i	·	·	·	·	i	i	TRPC4 sel inh 2=65%*;TRPC4 spec=i;HEK293 MPD ctr 2-1=i;HEK293 MPD ctr-1=-138%*
Cc1ccc(CN(CC(=O)NC(C)(C)C)C(=O)CNC(=O)c2cccs2)cc1	1.7	i	i	i	i	i	·	·	·	·	·	·
Cc1[nH]n(-c2ccc(Br)cc2)c(=O)c1C=Nc1ccc(S(=O)(=O)Nc2nccs2)cc1	-0.37	-5.8*	i	i	i	i	i	i	-39%*	40%*	i	i
CCC1CCCCN1S(=O)(=O)c1ccc(-n2cnnn2)c(C)c1 (stereo not drawn)	0.04	i	i	i	i	i	·	·	·	·	·	·

Source: PubChem
